According to publication PMC11384490 (Translational Lung Cancer Research, 2024):

Key:
[1] = system: 4T1 lung metastatic nodules; assay: Imaging of experimental lung metastasis model; type: in vivo, Balb/c mouse; conditions: iRGD-ZW800 10 nmol, 4 h vs ICG 100 nmol, 24 h; result in words
How it was run: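 Balb/c mice received 4T1 cells by tail vein and were observed weekly. After four weeks, the test compound (10 nmol) was given by tail vein. The chest was opened 4 h later and the lungs were imaged with an intraoperative NIRF imager. Control mice got ICG (100 nmol) and were imaged the same way after 24 h.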

[2] = NIRF imaging and biodistribution in NSCLC subcutaneous tumor mouse model; type: in vivo, BALB/c nude mice; conditions: mouse, in vivo, iv, 10 nmol
How it was run: (§1)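 A549 cells in 100 µL PBS were injected subcutaneously into the left armpit of isoflurane-anaesthetised BALB/c nude mice, and tumours were sized by caliper (V=a2bπ/2). At about 100 mm3, mice (n=3) got the test compound (10 nmol) by tail vein. IVIS imaging ran from 1 h to several days, and tumour-to-background ratio was calculated. At 96 h, organs were excised, imaged, and organ-to-muscle fluorescence ratios averaged over 3 mice.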

A549 subcutaneous tumors = assay: as above; type: in vivo, BALB/c nude mice
How it was run: as §1

[3] = system: orthotopic LLC pulmonary xenografts; assay: Orthotopic pulmonary LLC tumor imaging and boundary analysis; type: in vivo, C57BL/6 mice
Water solubility = type: physicochemical; conditions: result in words

With CC1(C)C(/C=C/C2=C(Oc3ccc(CCC(=O)N[C@H]4CSSC[C@@H](C(=O)O)NC(=O)[C@H](CC(=O)O)NC(=O)[C@@H]5CCCN5C(=O)CNC(=O)[C@H](CCCCN)NC(=O)[C@H](CC(=O)O)NC(=O)CNC(=O)[C@H](CCCNC(=N)N)NC4=O)cc3)C(=C/C=C3/N(CCC[N+](C)(C)C)c4ccc(S(=O)(=O)O)cc4C3(C)C)/CCC2)=[N+](CCC[N+](C)(C)C)c2ccc(S(=O)(=O)O)cc21 [iRGD-ZW800] as the molecule, how does the “detection of metastatic lung nodules compared with ICG” value [1] read?
The value was “superior ability to detect more nodules”.

And the tissue to tissue ratio at 96 h [2]?
The tissue to tissue ratio at 96 h was 16.6.

And the “peak tumor-to-background ratio (TBRmax)” value (A549 subcutaneous tumors; 10 nmol per animal via tail vein, peak 96 h after injection, IVIS imaging, n=3)?
Its value is 4.3±1.04.

What about the “Fluorescence intensity ratio Sp/M (spleen/muscle)” value (A549 subcutaneous tumors; ex vivo organs, 96 h after 10 nmol i.v., AVG of 3 mice, SD 0.19) of the same molecule?
The value was 0.85.

What about the “Fluorescence intensity ratio In/M (intestine/muscle)” value (A549 subcutaneous tumors; ex vivo organs, 96 h after 10 nmol i.v., AVG of 3 mice, SD 0.58) of the same molecule?
The value was 1.43.

What about the “Fluorescence intensity ratio H/M (heart/muscle)” value (A549 subcutaneous tumors; ex vivo organs, 96 h after 10 nmol i.v., AVG of 3 mice, SD 0.60) of the same molecule?
Its value is 1.50.

What about the “Fluorescence intensity ratio Ki/M (kidney/muscle)” value (A549 subcutaneous tumors; ex vivo organs, 96 h after 10 nmol i.v., AVG of 3 mice, SD 1.64) of the same molecule?
Its value is 4.57.

What about the “Fluorescence intensity ratio St/M (stomach/muscle)” value (A549 subcutaneous tumors; ex vivo organs, 96 h after 10 nmol i.v., AVG of 3 mice, SD 1.85) of the same molecule?
Its value is 3.67.

And the “Fluorescence intensity ratio Li/M (liver/muscle)” value (A549 subcutaneous tumors; ex vivo organs, 96 h after 10 nmol i.v., AVG of 3 mice, SD 2.55)?
Its value is 5.28.

What about the “Fluorescence intensity ratio L/M (lung/muscle)” value (A549 subcutaneous tumors; ex vivo organs, 96 h after 10 nmol i.v., AVG of 3 mice, SD 2.67) of the same molecule?
Its value is 5.01.

What about the “Fluorescence intensity ratio C/M (colon/muscle)” value (A549 subcutaneous tumors; ex vivo organs, 96 h after 10 nmol i.v., AVG of 3 mice, SD 3.74) of the same molecule?
The value was 6.80.

And the imaging window (A549 subcutaneous tumors; in vivo, 10 nmol tail vein, imaged periodically over 6 days)?
The imaging window was ≥ 6 days.

And the “ratio of tumor to lung fluorescence intensity” value ([3]; 10 nmol tail vein, 24 h, FLI-10B imaging, ImageJ, standard deviation 0.18)?
Its value is 2.2.

And the tumor background ratios ([3]; lung tumor imaging in C57BL/6J mice, all ratios)?
The tumor background ratios was “greater than 1.5”.

What about the water solubility (Water solubility) of the same molecule?
Its water solubility is “good water solubility”.

What about the water solubility (Water solubility; listed as iRGD fluorescent tracer) of the same molecule?
The water solubility was “highly soluble in water”.
